From ChEMBL document CHEMBL4732226, “Discovery of a potent G-protein-coupled receptor 119 agonist for the treatment of type 2 diabetes” (Bioorg Med Chem, 2021)

Legend:
[1] = Toxicity in male Wistar rat assessed as glucose level at 100 mg/kg, po after 28 days (reference value: 89.02 +/- 13.41 mg/dl); format: organism-based; settings: in vivo, 672 h, time 28 day
[2] = Toxicity in male Wistar rat assessed as ratio of liver to body weight at 400 mg/kg, po after 28 days (reference value: 3.142 +/- 0.231); format: organism-based; settings: in vivo, 672 h, time 28 day
[3] = Toxicity in male Wistar rat assessed as ratio of heart to body weight at 100 mg/kg, po after 28 days (reference value: 0.333 +/- 0.036); format: organism-based; settings: in vivo, 672 h, time 28 day
[4] = Toxicity in female Wistar rat assessed as ratio of liver to body weight at 400 mg/kg, po after 28 days (reference value: 3.219 +/- 0.221); format: organism-based; settings: in vivo, 672 h, time 28 day
[5] = Toxicity in male Wistar rat assessed as creatinine level at 400 mg/kg, po after 28 days (reference value: 0.61 +/- 0.04 mg/dl); format: organism-based; settings: in vivo, 672 h, time 28 day
[6] = Toxicity in male Wistar rat assessed as ratio of liver to body weight at 100 mg/kg, po after 28 days (reference value: 3.142 +/- 0.231); format: organism-based; settings: in vivo, 672 h, time 28 day
Mus musculus [7] = experiment: Antidiabetic activity in glucose-stimulated […] mouse assessed as reduction in blood glucose level at 50 mg/kg, po pretreated for 30 mins followed by glucose-stimulation and measured up to 120 mins by OGTT method relative to control; format: functional; parameters: scale not given: the % may be the effect or the level left; settings: 0.5 h
How it was run: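 C57 mice aged 6–8 weeks were grouped by non-fasting glucose and fasted overnight. Single oral dose of 50 mg/kg; 30 min later basal bleed and oral glucose 3 g/kg. Serum glucose taken at 20, 40, 60 and 120 min. Change in glucose AUC calculated.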

[8] = Toxicity in female Wistar rat assessed as ratio of kidney to body weight at 400 mg/kg, po after 28 days (reference value: 0.801 +/- 0.071); format: organism-based; settings: in vivo, 672 h, time 28 day
[9] = Toxicity in male Wistar rat assessed as glucose level at 400 mg/kg, po after 28 days (reference value: 89.02 +/- 13.41 mg/dl); format: organism-based; settings: in vivo, 672 h, time 28 day
[10] = Toxicity in female Wistar rat assessed as ratio of brain to body weight at 200 mg/kg, po after 28 days (reference value: 1.1 +/- 0.078); format: organism-based; settings: in vivo, 672 h, time 28 day
[11] = Toxicity in female Wistar rat assessed as ALP level at 200 mg/kg, po after 28 days (reference value: 100.14 +/- 21.98 U/L); format: organism-based; settings: in vivo, 672 h, time 28 day
[12] = Toxicity in male Wistar rat assessed as ratio of thymus to body weight at 400 mg/kg, po after 28 days (reference value: 0.148 +/- 0.023); format: organism-based; settings: in vivo, 672 h, time 28 day
[13] = Elimination rate constant in Sprague-Dawley rat at 25 mg/kg, po up to 24 hrs; format: ADME, organism-based; settings: in vivo
How it was run: (§1)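 Male SD rats fasted overnight, water ad libitum, fed 4 h after dosing. Single oral gavage of 25 mg/kg as a homogeneous suspension in 0.5% Tween 80 in 0.5% Na-CMC. Blood drawn into Na-heparin tubes at 0.25, 0.5, 1, 2, 4, 6, 8 and 24 h; plasma stored at -70°C. Parameters by non-compartmental analysis, with C0 taken as zero and BLQ samples set to zero.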

[14] = Half life in Wistar rat at 10 mg/kg, po up to 24 hrs; format: ADME, organism-based; settings: in vivo
How it was run: (§2)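 Single oral dose at 10 mg/kg given to male Wistar rats and to Beagle dogs; bioavailability also determined in both species.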

[15] = Toxicity in male Wistar rat assessed as urea level at 200 mg/kg, po after 28 days (reference value: 58.14 +/- 9.13 mg/dl); format: organism-based; settings: in vivo, 672 h, time 28 day
[16] = Toxicity in female Wistar rat assessed as neurobehavioral changes at 400 mg/kg, po after 28 days; format: organism-based; settings: in vivo, 672 h, time 28 day
How it was run: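 Repeated-dose oral toxicity by gavage in Wistar rats, 10 males and 10 females per group, given 100, 200 or 400 mg/kg once daily for 28 days. Endpoints were clinical signs, mortality, neurobehaviour, food intake, ophthalmic examination and body weight. Animals were sacrificed on day 29 for blood biochemistry, organ-to-body weight ratios and histopathology.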

[17] = Cmax in Sprague-Dawley rat at 25 mg/kg, po up to 24 hrs; format: ADME, organism-based; parameters: route oral, dose 25 mg/kg, time <=24; settings: in vivo; how it was run: as §1
[18] = Tmax in Beagle dog at 10 mg/kg, po up to 24 hrs; format: ADME, organism-based, Canis lupus familiaris; settings: in vivo; how it was run: as §2
[19] = Half life in Sprague-Dawley rat at 25 mg/kg, po up to 24 hrs; format: ADME, organism-based; settings: in vivo; how it was run: as §1
[20] = Toxicity in female Wistar rat assessed as ALP level at 100 mg/kg, po after 28 days (reference value: 100.14 +/- 21.98 U/L); format: organism-based; settings: in vivo, 672 h, time 28 day
[21] = Toxicity in female Wistar rat assessed as ALT level at 200 mg/kg, po after 28 days (reference value: 21.28 +/- 2.31 U/L); format: organism-based; settings: in vivo, 672 h, time 28 day
[22] = Toxicity in female po dosed Wistar rat after 28 days; format: organism-based; settings: in vivo, time 28 day
How it was run: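 Repeated-dose oral gavage study in Wistar rats, 10 per sex per group, at 100, 200 and 400 mg/kg once daily for 28 days. Clinical signs, mortality, neurobehaviour, food intake, body weight and ophthalmic examination were monitored, followed by blood biochemistry, organ weights and histopathology on day 29.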

[23] = Toxicity in male Wistar rat assessed as albumin level at 100 mg/kg, po after 28 days (reference value: 3.56 +/- 0.08 g.dl); format: organism-based; settings: in vivo, 672 h, time 28 day
[24] = Toxicity in female Wistar rat assessed as ratio of kidney to body weight at 100 mg/kg, po after 28 days (reference value: 0.801 +/- 0.071); format: organism-based; settings: in vivo, 672 h, time 28 day
[25] = Toxicity in female Wistar rat assessed as ratio of liver to body weight at 200 mg/kg, po after 28 days (reference value: 3.219 +/- 0.221); format: organism-based; settings: in vivo, 672 h, time 28 day
[26] = Toxicity in male Wistar rat assessed as ALP level at 200 mg/kg, po after 28 days (reference value: 174.77 +/- 25.42 U/L); format: organism-based; settings: in vivo, 672 h, time 28 day
[27] = Toxicity in female Wistar rat assessed as ratio of ovaries to body weight at 100 mg/kg, po after 28 days (reference value: 0.091 +/- 0.009); format: organism-based; settings: in vivo, 672 h, time 28 day
[28] = Toxicity in female Wistar rat assessed as ratio of liver to body weight at 100 mg/kg, po after 28 days (reference value: 3.219 +/- 0.221); format: organism-based; settings: in vivo, 672 h, time 28 day
[29] = Toxicity in female Wistar rat assessed as urea level at 400 mg/kg, po after 28 days (reference value: 48.09 +/- 5.3 mg/dl); format: organism-based; settings: in vivo, 672 h, time 28 day
[30] = Half life in Beagle dog at 10 mg/kg, po up to 24 hrs; format: ADME, organism-based, Canis lupus familiaris; settings: in vivo; how it was run: as §2
[31] = Toxicity in male Wistar rat assessed as globulin level at 400 mg/kg, po after 28 days (reference value: 2.62 +/- 0.12 g/dl); format: organism-based; settings: in vivo, 672 h, time 28 day
Mus musculus [32] = experiment: Antidiabetic activity in glucose-stimulated db/db mouse assessed as increase in GLP-1 level secretion at 50 mg/kg, po after 10 mins; format: functional
How it was run: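 Male db/db mice received a single oral dose of 50 mg/kg, followed by a glucose load. Plasma active GLP-1 measured in pg/ml at 10 min after glucose.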

For `Cc1c(Oc2cccc(/C=C3\SC(=O)NC3=O)c2)ncnc1OC1CCN(C(=O)OC(C)(C)C)CC1`, which Activity [1] is on record?
Its Activity is 87.56 mg/dL.

And the Ratio [2]?
Its Ratio is 3.22.

What about the Ratio [3] of the same molecule?
Its Ratio is 0.347.

What about the Ratio [4] of the same molecule?
The Ratio was 3.172.

What about the Activity [5] of the same molecule?
The Activity was 0.57 mg/dL.

And the Ratio [6]?
The Ratio was 3.237.

What about the Activity (Mus musculus [7]) of the same molecule?
The Activity was 32.4%.

And the Ratio [8]?
The Ratio was 0.806.

And the Activity [9]?
Its Activity is 82.17 mg/dL.

And the Ratio [10]?
Its Ratio is 1.114.

What about the Activity [11] of the same molecule?
The Activity was 91.73 U/L.

And the Ratio [12]?
Its Ratio is 0.196.

What about the k el at 24 h [13] of the same molecule?
The k el at 24 h was 9.17e-05 s⁻¹.

And the half-life [14]?
The half-life was 12.3 h.

What about the Activity [15] of the same molecule?
The Activity was 55.62 mg/dL.

What about the Activity [16] of the same molecule?
The Activity was “Non-Toxic”.

What about the Cmax [17] of the same molecule?
The Cmax was 4960 ng/mL.

And the Tmax [18]?
The Tmax was 3 h.

And the half-life [19]?
The half-life was 3.09 h.

And the Activity [20]?
Its Activity is 103.72 U/L.

What about the Activity [21] of the same molecule?
Its Activity is 22.2 U/L.

And the NOAEL at 672 h [22]?
The NOAEL at 672 h was > 400 mg/kg.

What about the Activity [23] of the same molecule?
Its Activity is 3.47 g/dL.

What about the Ratio [24] of the same molecule?
Its Ratio is 0.875.

And the Ratio [25]?
Its Ratio is 3.285.

What about the Activity [26] of the same molecule?
Its Activity is 164.68 U/L.

What about the Ratio [27] of the same molecule?
The Ratio was 0.089.

What about the Ratio [28] of the same molecule?
The Ratio was 3.243.

And the Activity [29]?
The Activity was 43.2 mg/dL.

And the half-life [30]?
Its half-life is 19.3 h.

What about the Activity [31] of the same molecule?
Its Activity is 2.53 g/dL.

What about the “fold change (FC)” value (Mus musculus [32]) of the same molecule?
Its value is 2.6.
